Source: PubChem
MrgX1 ag: agonists of human MrgX1 receptor; MrgX1-HEK293 cells, Fluo-4 calcium fluorescence, agonist mode; stronger effect = higher value; 310,000 tested, 0.44% active; AID 588627; B-score at 10 µM;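 active = calcium response B-score plate-corrected fluorescence ratio at least 3 library SD, with starting fluorescence B-score inside 5 SD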
Target sequence (Q96LB2 whole entry, looked up): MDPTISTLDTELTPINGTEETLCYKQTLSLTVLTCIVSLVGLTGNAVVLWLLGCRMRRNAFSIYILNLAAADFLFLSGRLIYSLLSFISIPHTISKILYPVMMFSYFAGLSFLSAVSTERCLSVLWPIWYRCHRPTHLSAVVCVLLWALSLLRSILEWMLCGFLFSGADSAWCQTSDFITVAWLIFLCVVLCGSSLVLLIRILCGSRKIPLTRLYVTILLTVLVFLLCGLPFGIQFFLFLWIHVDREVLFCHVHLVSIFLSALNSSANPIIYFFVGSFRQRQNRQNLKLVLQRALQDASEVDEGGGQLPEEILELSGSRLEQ
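Assay system: stable human MrgX1 HEK293 cell line. Quantity: 15,000 cells per well. Schedule: cells plated overnight, dye loaded 0.5 h 37 °C, 0.5 h room temperature. Detection: Fluo-4 NW calcium-flux fluorescence, kinetic read. Read-out basis: peak-minus-minimum fluorescence over baseline, converted to B scores. Control set: positive and negative control wells on each plate.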
RGS4 inh: human RGS4 inhibition; AID 463165; P49798; B-score at 10 µM; HEK293 M3R/RGS4 inducible, Fluo-4 calcium flux; stronger effect = higher value; triggered by carbachol at its EC20; 310,000 tested, 0.45% active;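 active = B-score, a plate-corrected calcium signal, over three deviations above library mean, with baseline fluorescence within five deviations of library mean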;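 also: RGS4 expression induced by doxycycline in cells with stable M3 receptor; B-score is computed from the integrated fluorescence ratio over baseline after carbachol; higher B-score means a larger calcium signal and so more RGS4 inhibition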
Target sequence (P49798 whole entry, looked up): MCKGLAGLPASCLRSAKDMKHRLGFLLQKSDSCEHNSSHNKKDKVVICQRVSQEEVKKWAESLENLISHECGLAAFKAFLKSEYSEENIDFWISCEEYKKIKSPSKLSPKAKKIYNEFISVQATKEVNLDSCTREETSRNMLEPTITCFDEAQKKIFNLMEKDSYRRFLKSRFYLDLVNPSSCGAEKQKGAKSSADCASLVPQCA
MrgX1 antagonist: antagonists of human MrgX1 receptor; 310,000 tested, 1.3% active; MRGX1-HEK293 calcium flux, Fluo-4, BAM8-22 antagonism; stronger effect = lower value; B-score at 10 µM; AID 588676; Q96LB2;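 active = calcium-response B-score plate-corrected more than 3 library SD below zero, starting fluorescence within 5 deviations, no agonist response on first addition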;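 also: peak minus trough fluorescence over baseline after final BAM8-22 challenge near maximal dose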
RGS4 pot: potentiators or activators of RGS4 | HEK293 M3R/inducible RGS4, carbachol calcium flux Fluo4; stronger effect = lower value | 310,000 tested, 0.92% active | B-score at 10 µM;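 active = B-score of the integrated calcium signal more than 4 SD below the library mean, with starting fluorescence not abnormally high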;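 also: negative B-score means reduced calcium response which marks RGS4 activation or potentiation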
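Also added: carbachol at ECmax as muscarinic agonist stimulus; Assay system: HEK293 cells with stable M3R and inducible RGS4; Timing: overnight RGS4 induction, 30 min dye load 37 °C, 20 min compound RT; Measured by: Fluo4-AM (2 µM) calcium-flux fluorescence, kinetic read.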
MrgX1 PAM: allosterically activates human MrgX1 receptor signaling; Q96LB2; MrgX1-HEK293, Fluo-4 calcium flux, FDSS; stronger effect = higher value; B-score at 10 µM; 310,000 tested, 0.63% active;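 active = plate-corrected calcium response at least 3 library SD above typical, normal starting fluorescence, not activating the receptor alone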;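 also: compound read alongside a low EC10 to EC30 dose of BAM8-22 agonist; peak minus trough fluorescence over baseline measured at the second addition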
Kir21 inh: blocks the mouse Kir2.1 inward-rectifier potassium channel | AID 1672 | B-score at 10 µM | HEK293-Kir2.1, FluxOR thallium flux fluorescence; stronger effect = lower value | P35561 | 310,000 tested, 0.85% active;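 active = fluorescence ratio B-score at or below minus 3 SD of library scores, with starting-brightness B-score within 2 SD, cut at about -4.2 in these data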;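 also: channel flux triggered by added potassium and thallium sulfate stimulus; B-score of peak minus minimum fluorescence over baseline after thallium stimulus; more negative B-score means stronger Kir2.1 block with less thallium influx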
* = called active by the depositor; i = inactive; . = not tested or not shown. Only some compounds are listed: those with a hit (about 4.1% of all), similar ones and a draw of the others.

SMILES	MrgX1 ag	RGS4 inh	MrgX1 antagonist	RGS4 pot	MrgX1 PAM	Kir21 inh
CNC[C@@H](CC1CCCCC1)NC[C@H](CC(C)C)NCCc1cccc(C(F)(F)F)c1	i	i	i	-7.3*	i	-8.8*
CC(C)CC(NC(=O)c1ccccc1)C(=O)N/N=C/c1ccco1 (centres undefined)	30*	i	i	i	i	0.24
CCC1Sc2ccc(S(=O)(=O)CCC(=O)N3CCc4ccccc43)cc2NC1=O (centres undefined)	i	i	i	i	i	-0.99
Cc1ccc(C)n1-c1ccc(C(=O)N/N=C/c2ccncc2)cc1	i	i	i	i	10*	0.02
N/C(=N\N=C\c1ccco1)SC1CC(=O)N(c2ccccc2)C1=O (centres undefined)	i	i	i	i	i	-0.32
CCOC(=O)c1[nH]c2ccc(Br)cc2c1NC(=O)CCN1CCCC(C)C1 (centres undefined)	i	i	i	-8.6*	i	1.1
Cc1onc(-c2ccccc2)c1CNS(=O)(=O)c1cccc(Br)c1	i	i	i	i	i	-6.4*
O=C(/C=C/Nc1ccc(F)cc1)c1cccs1	i	i	-5*	i	i	0.01
Cc1ccc(S(=O)(=O)NCCSCc2ccccc2)cc1	i	i	i	i	i	-5.7*
CCOc1cccc(NC(=O)/C(C#N)=C\c2cn(CC(=O)O)c3ccccc23)c1	i	i	i	i	i	1.2
COc1cccc(-c2nnc(-c3ccc(C(F)(F)F)cc3)o2)c1OC	i	i	i	i	i	-1.9
CCN1CCC2(CC1)N=C(c1ccc(F)cc1)C(=S)N2	i	i	i	-7.4*	i	0.2
CC1=C/C(=N\OS(=O)(=O)c2ccccc2)C(C)=CC1=O	i	.	i	.	15*	.
O=C(c1ccc(Cl)cc1)N1CCN=C1c1ccccc1	i	i	i	i	i	-4.5*
CCC(C)C(NC(=O)c1ccc(Cl)cc1)C(=O)O (centres undefined)	i	i	i	i	i	1
CCn1c(SCc2cccc(C)c2)nnc1-c1ccccc1	i	i	i	i	i	-6.1*
CCOC(=O)CSC1=C(C#N)C(c2ccc(C)o2)CC(=O)N1 (centres undefined)	i	i	i	i	i	-4.4*
Cc1cc(N/N=C/c2ccccc2Br)nc2ccccc12	i	i	i	i	i	-1.8
CS(=O)(=O)N1CCC(C(=O)NNC(=O)Nc2ccc(F)c(Cl)c2)CC1	i	i	i	i	i	0.28
COC(=O)C1(C)NC(=O)c2ccccc2N1 (centres undefined)	i	i	i	i	i	1.2
CN1CCN(Cc2ccc(-c3ccc(Cl)cc3)o2)CC1	i	i	i	i	i	-4.7*
Cc1nc(NC(=O)/C=C/c2ccco2)sc1C	i	i	i	i	i	-0.16
c1ccc(-c2nc(-n3nc4ccccc4n3)nc3ccccc23)cc1	i	i	i	-7.2*	i	1.3
Cc1ccc(NC(=O)c2ccc(=O)[nH]n2)cc1C	i	i	i	i	i	-0.63
COc1c(C(=O)Nc2nccs2)ccc2ccccc12	i	i	i	i	i	0.72
SMILES	MrgX1 ag	RGS4 inh	MrgX1 antagonist	RGS4 pot	MrgX1 PAM	Kir21 inh
Cc1nc(Sc2nnnn2-c2ccccc2)c(C#N)c(C)c1C	i	i	i	i	i	-4.9*
CCCC(=O)Nc1cccc(NC(=O)c2ccc(C)c([N+](=O)[O-])c2)c1	i	i	i	i	i	-4.8*
CC(OC(=O)Cc1c[nH]c2ccccc12)C(=O)Nc1ccccc1[N+](=O)[O-] (centres undefined)	i	i	i	i	i	-6.5*
Cc1ccnc(NC(=O)CSc2ccc3c(c2)OCCO3)c1	i	i	i	-7.3*	i	-2.5
O=C(Nc1ccc(CN2CCCCC2)cc1)c1cc(Br)ccc1Cl	i	i	-5.5*	i	i	-1.1
O=C(/C=C/c1cccs1)N1CCC2(CC1)Oc1ccc(Cl)cc1C(=O)C21CC(c2ccc(Cl)cc2)=NO1 (centres undefined)	i	i	i	i	i	1.5
CCN(CC)S(=O)(=O)c1cccc(C(=O)NCCc2ccccc2)c1	i	i	i	i	i	-0.29
Clc1ccccc1CSc1nnc(-c2cccnc2)n1Cc1ccco1	i	i	i	i	i	-4.4*
COc1ccc(CNC2c3ccccc3-c3ccccc32)cc1OC	i	i	i	i	i	-4.4*
Cc1nnc(SCC(=O)NC(=O)NC(C)C)s1	i	i	i	i	i	-0.86
COc1cc2c(cc1OC)C(COc1ccccc1OC)N(C(C)=O)CC2 (centres undefined)	i	i	i	i	i	0.32
CCN(c1ccccc1)S(=O)(=O)c1cc([N+](=O)[O-])ccc1N	i	i	i	i	i	-7*
Cc1ccc(OCC(O)CNC2CCCC2)c(C)c1 (centres undefined)	i	i	i	i	i	1.5
Cc1cccc2cc(CN(Cc3ccc(F)cc3)C(=O)C(F)(F)F)c3nnnn3c12	i	i	i	i	i	0.6
CCOC(=O)c1c(C)[nH]c(C2=NNC(=Nc3cccc(Cl)c3)SC2)c1C	i	i	i	i	22*	1
O=C(Nc1cccnc1)/C(N=Nc1c(Cl)cccc1Cl)=C(\O)c1ccccc1	i	i	i	i	i	0.46
CCC(CC)c1nnc(NC(=O)CS(=O)(=O)c2ccc(C)cc2)s1	i	i	i	i	i	-1.2
CCN(CC)S(=O)(=O)c1ccc(Cl)c(C(=O)Oc2cccc(-c3cnc4ccccc4n3)c2)c1	i	i	i	-7.1*	i	-0.23
Cc1ccc(S(=O)(=O)Oc2ccc(/C=C3/C(=N)N4C(=NC3=O)SN=C4S(C)(=O)=O)cc2)cc1	i	i	i	i	17*	0.02
CN(C)S(=O)(=O)c1cccc(NC(=S)N/N=C/c2ccc(O)c(O)c2O)c1	.	i	.	i	.	-5.4*
